# Measured values published in BindingDB's records for doi:10.1021/jm00111a027 (Merck Sharp & Dohme Research Laboratories, 1991).
# Non-standard residues stand in square brackets, D forms with d. Residues, ends and D or L forms follow the SMILES beside them. *: point of attachment. NH(2-Me-nonan-4R-yl) = CCCCC[C@H](CC(C)C)N*; NHCH(iBu)2 = CC(C)CC(CC(C)C)N*; X1 = CC(C)CCOC[C@H](CC(C)C)N*; X11 = CCCCC[C@@H](CC(C)C)N*; Leu(ol) = CC(C)C[C@H](N)CO; X4 = CCCCCC[C@H](CC(C)C)N*; X12 = CCCC[C@H](CC(C)C)N*; X8 = CCCC[C@@H](CC(C)C)N*; X9 = CCC[C@@H](CC(C)C)N*; X3 = COC[C@H](CC(C)C)N*; X6 = CCC[C@H](CC(C)C)N*; Piv = CC(C)(C)C(=O)*; X2 = CCCCC(CCCC)N*; X7 = CCCC(CCC)N*
# Target: not listed separately
# Test: Compound was evaluated for mitogenic inhibition against Swiss 3T3 murine fibroblast cells.
row,IC50 [nM],SMILES
1,20,CCOC(=O)[C@H](CC(C)C)NC(=O)[C@H](Cc1c[nH]cn1)NC(=O)CNC(=O)[C@@H](NC(=O)[C@H](C)NC(=O)[C@H](Cc1c[nH]c2ccccc12)NC(=O)[C@H](Cc1c[nH]cn1)NC(C)=O)C(C)C [2-[2-[2-(2-{2-[2-[2-Acetylamino-3-(3H-imidazol-4-yl)-propionylamino]-3-(1H-indol-3-yl)-propionylamino]-propionylamino}-3-methyl-butyrylamino)-acetylamino]-3-(3H-imidazol-4-yl)-propionylamino]-4-methyl-pentanoic acid ethyl ester] (Ac-HWAVGHL-OEt)
2,4,CCCCC[C@H](CC(C)C)NC(=O)[C@H](Cc1cnc[nH]1)NC(=O)CNC(=O)[C@@H](NC(=O)[C@H](C)NC(=O)[C@H](Cc1c[nH]c2ccccc12)NC(=O)[C@H](Cc1cnc[nH]1)NC(C)=O)C(C)C [2-{2-[2-[2-Acetylamino-3-(3H-imidazol-4-yl)-propionylamino]-3-(1H-indol-3-yl)-propionylamino]-propionylamino}-N-{[2-(3H-imidazol-4-yl)-1-(1-isobutyl-hexylcarbamoyl)-ethylcarbamoyl]-methyl}-3-methyl-butyramide] (Ac-HWAVGH-{NH(2-Me-nonan-4R-yl)})
3,80,CCCC(CCC)NC(=O)[C@H](Cc1cnc[nH]1)NC(=O)CNC(=O)[C@@H](NC(=O)[C@H](C)NC(=O)[C@H](Cc1c[nH]c2ccccc12)NC(=O)[C@H](Cc1cnc[nH]1)NC(C)=O)C(C)C [2-{2-[2-[2-Acetylamino-3-(3H-imidazol-4-yl)-propionylamino]-3-(1H-indol-3-yl)-propionylamino]-propionylamino}-N-{[2-(3H-imidazol-4-yl)-1-(1-propyl-butylcarbamoyl)-ethylcarbamoyl]-methyl}-3-methyl-butyramide] (Ac-HWAVGH-X7)
4,300,CC(=O)N[C@@H](Cc1c[nH]cn1)C(=O)N[C@@H](Cc1c[nH]c2ccccc12)C(=O)N[C@@H](C)C(=O)N[C@H](C(=O)NCC(=O)N[C@@H](Cc1c[nH]cn1)C(=O)N[C@H](CO)CC(C)C)C(C)C [2-{2-[2-[2-Acetylamino-3-(3H-imidazol-4-yl)-propionylamino]-3-(1H-indol-3-yl)-propionylamino]-propionylamino}-N-{[1-(1-hydroxymethyl-3-methyl-butylcarbamoyl)-2-(3H-imidazol-4-yl)-ethylcarbamoyl]-methyl}-3-methyl-butyramide] (Ac-HWAVGH[Leu(ol)])
5,91,COC[C@H](CC(C)C)NC(=O)[C@H](Cc1c[nH]cn1)NC(=O)CNC(=O)[C@@H](NC(=O)[C@H](C)NC(=O)[C@H](Cc1c[nH]c2ccccc12)NC(=O)[C@H](Cc1c[nH]cn1)NC(C)=O)C(C)C [2-{2-[2-[2-Acetylamino-3-(3H-imidazol-4-yl)-propionylamino]-3-(1H-indol-3-yl)-propionylamino]-propionylamino}-N-{[2-(3H-imidazol-4-yl)-1-(1-methoxymethyl-3-methyl-butylcarbamoyl)-ethylcarbamoyl]-methyl}-3-methyl-butyramide] (Ac-HWAVGH-X3)
6,7,CCCCCC[C@H](CC(C)C)NC(=O)[C@H](Cc1cnc[nH]1)NC(=O)CNC(=O)[C@@H](NC(=O)[C@H](C)NC(=O)[C@H](Cc1c[nH]c2ccccc12)NC(=O)[C@H](Cc1cnc[nH]1)NC(C)=O)C(C)C [2-{2-[2-[2-Acetylamino-3-(3H-imidazol-4-yl)-propionylamino]-3-(1H-indol-3-yl)-propionylamino]-propionylamino}-N-{[2-(3H-imidazol-4-yl)-1-(1-isobutyl-heptylcarbamoyl)-ethylcarbamoyl]-methyl}-3-methyl-butyramide] (Ac-HWAVGH-X4)
7,10,CCC[C@H](CC(C)C)NC(=O)[C@H](Cc1cnc[nH]1)NC(=O)CNC(=O)[C@@H](NC(=O)[C@H](C)NC(=O)[C@H](Cc1c[nH]c2ccccc12)NC(=O)[C@H](Cc1cnc[nH]1)NC(C)=O)C(C)C [2-{2-[2-[2-Acetylamino-3-(3H-imidazol-4-yl)-propionylamino]-3-(1H-indol-3-yl)-propionylamino]-propionylamino}-N-{[2-(3H-imidazol-4-yl)-1-(3-methyl-1-propyl-butylcarbamoyl)-ethylcarbamoyl]-methyl}-3-methyl-butyramide] (Ac-HWAVGH-X6)
8,35,CCC[C@@H](CC(C)C)NC(=O)[C@H](Cc1cnc[nH]1)NC(=O)CNC(=O)[C@@H](NC(=O)[C@H](C)NC(=O)[C@H](Cc1c[nH]c2ccccc12)NC(=O)[C@H](Cc1cnc[nH]1)NC(C)=O)C(C)C [2-{2-[2-[2-Acetylamino-3-(3H-imidazol-4-yl)-propionylamino]-3-(1H-indol-3-yl)-propionylamino]-propionylamino}-N-{[2-(3H-imidazol-4-yl)-1-(3-methyl-1-propyl-butylcarbamoyl)-ethylcarbamoyl]-methyl}-3-methyl-butyramide] (Ac-HWAVGH-X9)
9,> 300,CCOC[C@H](CC(C)C)NC(=O)[C@H](Cc1c[nH]cn1)NC(=O)[C@H](C)NC(=O)[C@@H](NC(=O)[C@H](C)NC(=O)[C@H](Cc1c[nH]c2ccccc12)NC(=O)[C@H](Cc1c[nH]cn1)NC(C)=O)C(C)C [2-{2-[2-[2-Acetylamino-3-(3H-imidazol-4-yl)-propionylamino]-3-(1H-indol-3-yl)-propionylamino]-propionylamino}-N-{1-[1-(1-ethoxymethyl-3-methyl-butylcarbamoyl)-2-(3H-imidazol-4-yl)-ethylcarbamoyl]-ethyl}-3-methyl-butyramide]
10,0.6,"CCCCC[C@H](CC(C)C)NC(=O)[C@H](Cc1cnc[nH]1)NC(=O)CNC(=O)[C@@H](NC(=O)[C@H](C)NC(=O)[C@H](Cc1c[nH]c2ccccc12)NC(=O)[C@H](Cc1cnc[nH]1)NC(=O)C(C)(C)C)C(C)C [2-{2-[2-[2-(2,2-Dimethyl-propionylamino)-3-(3H-imidazol-4-yl)-propionylamino]-3-(1H-indol-3-yl)-propionylamino]-propionylamino}-N-{[2-(3H-imidazol-4-yl)-1-(1-isobutyl-hexylcarbamoyl)-ethylcarbamoyl]-methyl}-3-methyl-butyramide] (Piv-HWAVGH-{NH(2-Me-nonan-4R-yl)})"
11,6,CCCC[C@@H](CC(C)C)NC(=O)[C@H](Cc1c[nH]cn1)NC(=O)CNC(=O)[C@@H](NC(=O)[C@H](C)NC(=O)[C@H](Cc1c[nH]c2ccccc12)NC(=O)[C@H](Cc1c[nH]cn1)NC(C)=O)C(C)C [2-{2-[2-[2-Acetylamino-3-(3H-imidazol-4-yl)-propionylamino]-3-(1H-indol-3-yl)-propionylamino]-propionylamino}-N-{[2-(3H-imidazol-4-yl)-1-(1-isobutyl-pentylcarbamoyl)-ethylcarbamoyl]-methyl}-3-methyl-butyramide] (Ac-HWAVGH-X8)
12,22,CCCCC[C@@H](CC(C)C)NC(=O)[C@H](Cc1cnc[nH]1)NC(=O)CNC(=O)[C@@H](NC(=O)[C@H](C)NC(=O)[C@H](Cc1c[nH]c2ccccc12)NC(=O)[C@H](Cc1cnc[nH]1)NC(C)=O)C(C)C [2-{2-[2-[2-Acetylamino-3-(3H-imidazol-4-yl)-propionylamino]-3-(1H-indol-3-yl)-propionylamino]-propionylamino}-N-{[2-(3H-imidazol-4-yl)-1-(1-isobutyl-hexylcarbamoyl)-ethylcarbamoyl]-methyl}-3-methyl-butyramide] (Ac-HWAVGH-X11)

# Target: Gastrin-releasing peptide receptor (Mus musculus, UniProt P21729)
# Sequence (P21729 whole entry): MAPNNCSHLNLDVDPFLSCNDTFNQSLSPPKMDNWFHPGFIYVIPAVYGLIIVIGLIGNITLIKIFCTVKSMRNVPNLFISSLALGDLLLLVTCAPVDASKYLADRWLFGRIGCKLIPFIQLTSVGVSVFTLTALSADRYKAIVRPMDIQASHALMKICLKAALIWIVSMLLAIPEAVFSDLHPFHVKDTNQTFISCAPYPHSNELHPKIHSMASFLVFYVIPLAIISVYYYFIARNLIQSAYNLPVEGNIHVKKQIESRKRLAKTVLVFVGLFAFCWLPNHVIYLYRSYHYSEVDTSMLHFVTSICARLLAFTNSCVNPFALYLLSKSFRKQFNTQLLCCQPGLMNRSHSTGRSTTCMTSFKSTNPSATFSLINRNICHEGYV
# Test: Compound was evaluated for mitogenic inhibition against Swiss 3T3 murine fibroblast cells.
# Summary of the method: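 Swiss 3T3 monolayers grown to confluence, then serum-starved in serum-free DMEM for 48 h. Antagonist added together with 3 nM N-acetyl-GRP-20-27 amide and 23 nM [3H]thymidine. After a further 48 h, cells detached with trypsin/5 mM EDTA and filter-harvested; [3H]thymidine uptake measured. IC50 is the mean of at least two independent experiments.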
row,SMILES,IC50 [nM]
1,CC(=O)N[C@@H](Cc1c[nH]cn1)C(=O)N[C@@H](Cc1c[nH]c2ccccc12)C(=O)N[C@@H](C)C(=O)N[C@H](C(=O)NCC(=O)N[C@@H](Cc1c[nH]cn1)C(=O)N[C@H](COCCC(C)C)CC(C)C)C(C)C [2-{2-[2-[2-Acetylamino-3-(3H-imidazol-4-yl)-propionylamino]-3-(1H-indol-3-yl)-propionylamino]-propionylamino}-N-({2-(3H-imidazol-4-yl)-1-[3-methyl-1-(3-methyl-butoxymethyl)-butylcarbamoyl]-ethylcarbamoyl}-methyl)-3-methyl-butyramide] (Ac-HWAVGH-X1),32

# Target: not listed separately
# Test: Compound was evaluated for mitogenic inhibition against Swiss 3T3 murine fibroblast cells.
# Remark: another data set of the same source
row,IC50 [nM],SMILES
1,11,CCCCC(CCCC)NC(=O)[C@H](Cc1cnc[nH]1)NC(=O)CNC(=O)[C@@H](NC(=O)[C@H](C)NC(=O)[C@H](Cc1c[nH]c2ccccc12)NC(=O)[C@H](Cc1cnc[nH]1)NC(C)=O)C(C)C [2-{2-[2-[2-Acetylamino-3-(3H-imidazol-4-yl)-propionylamino]-3-(1H-indol-3-yl)-propionylamino]-propionylamino}-N-{[1-(1-butyl-pentylcarbamoyl)-2-(3H-imidazol-4-yl)-ethylcarbamoyl]-methyl}-3-methyl-butyramide] (Ac-HWAVGH-X2)
2,3,CCCC[C@H](CC(C)C)NC(=O)[C@H](Cc1cnc[nH]1)NC(=O)CNC(=O)[C@@H](NC(=O)[C@H](C)NC(=O)[C@H](Cc1c[nH]c2ccccc12)NC(=O)[C@H](Cc1cnc[nH]1)NC(C)=O)C(C)C [2-{2-[2-[2-Acetylamino-3-(3H-imidazol-4-yl)-propionylamino]-3-(1H-indol-3-yl)-propionylamino]-propionylamino}-N-{[2-(3H-imidazol-4-yl)-1-(1-isobutyl-pentylcarbamoyl)-ethylcarbamoyl]-methyl}-3-methyl-butyramide] (Ac-HWAVGH-X12)
3,8,CC(=O)N[C@@H](Cc1cnc[nH]1)C(=O)N[C@@H](Cc1c[nH]c2ccccc12)C(=O)N[C@@H](C)C(=O)N[C@H](C(=O)NCC(=O)N[C@@H](Cc1cnc[nH]1)C(=O)NC(CC(C)C)CC(C)C)C(C)C [2-{2-[2-[2-Acetylamino-3-(3H-imidazol-4-yl)-propionylamino]-3-(1H-indol-3-yl)-propionylamino]-propionylamino}-N-{[2-(3H-imidazol-4-yl)-1-(1-isobutyl-3-methyl-butylcarbamoyl)-ethylcarbamoyl]-methyl}-3-methyl-butyramide] (Ac-HWAVGH-{NHCH(iBu)2})
